In ChEMBL document CHEMBL2413013, “Triplex-forming ability of oligonucleotides containing 1-aryl-1,2,3-triazole nucleobases linked via a two atom-length spacer” (Bioorg Med Chem, 2013):

Columns and labels:
[1] = Binding affinity to hairpin double stranded DNA CG base pair in sodium cacodylate buffer at pH 6.8 assessed as triplex-forming ability measuring melting temperature after by UV melting experiment
Outline: (§1)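 TFO and hairpin dsDNA target, each strand at 1.89 μM final, in 10 mM sodium cacodylate (pH 6.8) with 100 mM KCl and 50 mM MgCl₂. Annealed in boiling water, then cooled slowly to 5 °C. Melting was followed at 260 nm from 5 to 90 °C at 0.5 °C/min. Tm was taken by the two-point average method, mean of three independent runs.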

[2] = Binding affinity to hairpin double stranded DNA TA base pair in sodium cacodylate buffer at pH 6.8 assessed as triplex-forming ability measuring melting temperature after by UV melting experiment; outline: as §1
[3] = Binding affinity to hairpin double stranded DNA AT base pair in sodium cacodylate buffer at pH 6.8 assessed as triplex-forming ability measuring melting temperature after by UV melting experiment; outline: as §1
[4] = Binding affinity to hairpin double stranded DNA GC base pair in sodium cacodylate buffer at pH 6.8 assessed as triplex-forming ability measuring melting temperature after by UV melting experiment; outline: as §1

| Compound | Tm [1] | Tm [2] | Tm [3] | Tm [4] |
| --- | --- | --- | --- | --- |
| Cc1cn([C@H]2C[C@H](O[PH](OCCC#N)(OC[C@H]3O[C@@H](n4cc(C)c(=O)[nH]c4=O)C[C@@H]3O[PH](OCCC#N)(OC[C@H]3O[C@@H](n4cc(C)c(=O)[nH]c4=O)C[C@@H]3O[PH](OCCC#N)(OC[C@H]3O[C@@H](n4cc(C)c(=O)[nH]c4=O)C[C@@H]3O[PH](OCCC#N)(OC[C@H]3O[C@@H](n4cc(C)c(=O)[nH]c4=O)C[C@@H]3O[PH](OCCC#N)(OC(C)[C@H]3O[C@@H](n4ccc(N)nc4=O)C[C@@H]3O[PH](OCCC#N)(OC[C@H]3O[C@@H](n4cc(C)c(=O)[nH]c4=O)C[C@@H]3O[PH](OCCC#N)(OC[C@H]3O[C@@H](CCc4cn(-c5cccc(C(N)=O)c5)nn4)C[C@@H]3OP(=O)(O)OC[C@H]3O[C@@H](n4cc(C)c(=O)[nH]c4=O)C[C@@H]3O[PH](OCCC#N)(OC(C)[C@H]3O[C@@H](n4ccc(N)nc4=O)C[C@@H]3O[PH](OCCC#N)(OC[C@H]3O[C@@H](n4cc(C)c(=O)[nH]c4=O)C[C@@H]3O[PH](OCCC#N)(OC(C)[C@H]3O[C@@H](n4ccc(N)nc4=O)C[C@@H]3O[PH](OCCC#N)(OC[C@H]3O[C@@H](n4cc(C)c(=O)[nH]c4=O)C[C@@H]3O[PH](OCCC#N)(OC(C)[C@H]3O[C@@H](n4ccc(N)nc4=O)C[C@@H]3O[PH](OCCC#N)(OC[C@H]3O[C@@H](n4cc(C)c(=O)[nH]c4=O)C[C@@H]3O)N(C(C)C)C(C)C)N(C(C)C)C(C)C)N(C(C)C)C(C)C)N(C(C)C)C(C)C)N(C(C)C)C(C)C)N(C(C)C)C(C)C)N(C(C)C)C(C)C)N(C(C)C)C(C)C)N(C(C)C)C(C)C)N(C(C)C)C(C)C)N(C(C)C)C(C)C)N(C(C)C)C(C)C)N(C(C)C)C(C)C)[C@@H](CO)O2)c(=O)[nH]c1=O (stereo partly specified) | 25 °C | 25 °C | 22 °C | 22 °C |
| Cc1cn([C@H]2C[C@H](O[PH](OCCC#N)(OC[C@H]3O[C@@H](n4cc(C)c(=O)[nH]c4=O)C[C@@H]3O[PH](OCCC#N)(OC[C@H]3O[C@@H](n4cc(C)c(=O)[nH]c4=O)C[C@@H]3O[PH](OCCC#N)(OC[C@H]3O[C@@H](n4cc(C)c(=O)[nH]c4=O)C[C@@H]3O[PH](OCCC#N)(OC[C@H]3O[C@@H](n4cc(C)c(=O)[nH]c4=O)C[C@@H]3O[PH](OCCC#N)(OC(C)[C@H]3O[C@@H](n4ccc(N)nc4=O)C[C@@H]3O[PH](OCCC#N)(OC[C@H]3O[C@@H](n4cc(C)c(=O)[nH]c4=O)C[C@@H]3O[PH](OCCC#N)(OC[C@H]3O[C@@H](CCc4cn(-c5ccccc5O)nn4)C[C@@H]3OP(=O)(O)OC[C@H]3O[C@@H](n4cc(C)c(=O)[nH]c4=O)C[C@@H]3O[PH](OCCC#N)(OC(C)[C@H]3O[C@@H](n4ccc(N)nc4=O)C[C@@H]3O[PH](OCCC#N)(OC[C@H]3O[C@@H](n4cc(C)c(=O)[nH]c4=O)C[C@@H]3O[PH](OCCC#N)(OC(C)[C@H]3O[C@@H](n4ccc(N)nc4=O)C[C@@H]3O[PH](OCCC#N)(OC[C@H]3O[C@@H](n4cc(C)c(=O)[nH]c4=O)C[C@@H]3O[PH](OCCC#N)(OC(C)[C@H]3O[C@@H](n4ccc(N)nc4=O)C[C@@H]3O[PH](OCCC#N)(OC[C@H]3O[C@@H](n4cc(C)c(=O)[nH]c4=O)C[C@@H]3O)N(C(C)C)C(C)C)N(C(C)C)C(C)C)N(C(C)C)C(C)C)N(C(C)C)C(C)C)N(C(C)C)C(C)C)N(C(C)C)C(C)C)N(C(C)C)C(C)C)N(C(C)C)C(C)C)N(C(C)C)C(C)C)N(C(C)C)C(C)C)N(C(C)C)C(C)C)N(C(C)C)C(C)C)N(C(C)C)C(C)C)[C@@H](CO)O2)c(=O)[nH]c1=O (stereo partly specified) | 22 °C | 18 °C | 20 °C | 19 °C |
| Cc1cn([C@H]2C[C@H](O[PH](OCCC#N)(OC[C@H]3O[C@@H](n4cc(C)c(=O)[nH]c4=O)C[C@@H]3O[PH](OCCC#N)(OC[C@H]3O[C@@H](n4cc(C)c(=O)[nH]c4=O)C[C@@H]3O[PH](OCCC#N)(OC[C@H]3O[C@@H](n4cc(C)c(=O)[nH]c4=O)C[C@@H]3O[PH](OCCC#N)(OC[C@H]3O[C@@H](n4cc(C)c(=O)[nH]c4=O)C[C@@H]3O[PH](OCCC#N)(OC(C)[C@H]3O[C@@H](n4ccc(N)nc4=O)C[C@@H]3O[PH](OCCC#N)(OC[C@H]3O[C@@H](n4cc(C)c(=O)[nH]c4=O)C[C@@H]3O[PH](OCCC#N)(OC[C@H]3O[C@@H](OCc4cn(-c5cccc(NC(N)=O)c5)nn4)C[C@@H]3OP(=O)(O)OC[C@H]3O[C@@H](n4cc(C)c(=O)[nH]c4=O)C[C@@H]3O[PH](OCCC#N)(OC(C)[C@H]3O[C@@H](n4ccc(N)nc4=O)C[C@@H]3O[PH](OCCC#N)(OC[C@H]3O[C@@H](n4cc(C)c(=O)[nH]c4=O)C[C@@H]3O[PH](OCCC#N)(OC(C)[C@H]3O[C@@H](n4ccc(N)nc4=O)C[C@@H]3O[PH](OCCC#N)(OC[C@H]3O[C@@H](n4cc(C)c(=O)[nH]c4=O)C[C@@H]3O[PH](OCCC#N)(OC(C)[C@H]3O[C@@H](n4ccc(N)nc4=O)C[C@@H]3O[PH](OCCC#N)(OC[C@H]3O[C@@H](n4cc(C)c(=O)[nH]c4=O)C[C@@H]3O)N(C(C)C)C(C)C)N(C(C)C)C(C)C)N(C(C)C)C(C)C)N(C(C)C)C(C)C)N(C(C)C)C(C)C)N(C(C)C)C(C)C)N(C(C)C)C(C)C)N(C(C)C)C(C)C)N(C(C)C)C(C)C)N(C(C)C)C(C)C)N(C(C)C)C(C)C)N(C(C)C)C(C)C)N(C(C)C)C(C)C)[C@@H](CO)O2)c(=O)[nH]c1=O (stereo partly specified) | 25 °C | 23 °C | 21 °C | 23 °C |
| Cc1cn([C@H]2C[C@H](O[PH](OCCC#N)(OC[C@H]3O[C@@H](n4cc(C)c(=O)[nH]c4=O)C[C@@H]3O[PH](OCCC#N)(OC[C@H]3O[C@@H](n4cc(C)c(=O)[nH]c4=O)C[C@@H]3O[PH](OCCC#N)(OC[C@H]3O[C@@H](n4cc(C)c(=O)[nH]c4=O)C[C@@H]3O[PH](OCCC#N)(OC[C@H]3O[C@@H](n4cc(C)c(=O)[nH]c4=O)C[C@@H]3O[PH](OCCC#N)(OC(C)[C@H]3O[C@@H](n4ccc(N)nc4=O)C[C@@H]3O[PH](OCCC#N)(OC[C@H]3O[C@@H](n4cc(C)c(=O)[nH]c4=O)C[C@@H]3O[PH](OCCC#N)(OC[C@H]3O[C@@H](CCc4cn(-c5ccccc5C(N)=O)nn4)C[C@@H]3OP(=O)(O)OC[C@H]3O[C@@H](n4cc(C)c(=O)[nH]c4=O)C[C@@H]3O[PH](OCCC#N)(OC(C)[C@H]3O[C@@H](n4ccc(N)nc4=O)C[C@@H]3O[PH](OCCC#N)(OC[C@H]3O[C@@H](n4cc(C)c(=O)[nH]c4=O)C[C@@H]3O[PH](OCCC#N)(OC(C)[C@H]3O[C@@H](n4ccc(N)nc4=O)C[C@@H]3O[PH](OCCC#N)(OC[C@H]3O[C@@H](n4cc(C)c(=O)[nH]c4=O)C[C@@H]3O[PH](OCCC#N)(OC(C)[C@H]3O[C@@H](n4ccc(N)nc4=O)C[C@@H]3O[PH](OCCC#N)(OC[C@H]3O[C@@H](n4cc(C)c(=O)[nH]c4=O)C[C@@H]3O)N(C(C)C)C(C)C)N(C(C)C)C(C)C)N(C(C)C)C(C)C)N(C(C)C)C(C)C)N(C(C)C)C(C)C)N(C(C)C)C(C)C)N(C(C)C)C(C)C)N(C(C)C)C(C)C)N(C(C)C)C(C)C)N(C(C)C)C(C)C)N(C(C)C)C(C)C)N(C(C)C)C(C)C)N(C(C)C)C(C)C)[C@@H](CO)O2)c(=O)[nH]c1=O (stereo partly specified) | 20 °C | 18 °C | 16 °C | 19 °C |
